Results on seven molecules are retold here after ChEMBL document CHEMBL1146145, “Isobrassinin and its analogues: novel types of antiproliferative agents” (Bioorg Med Chem Lett, 2006).

Bounds are passed on as bounds.

Holding throughout (details): read-out: Inhibition
Series [1] in a line: Cytotoxicity against human A431 cells at 30 uM. It counts as cell-based, A-431. Put shortly: (§1)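 MTT assay. Human HeLa (cervix adenocarcinoma), MCF7 (breast adenocarcinoma) and A431 (squamous skin carcinoma) cells were grown in minimal essential medium with 10% foetal bovine serum, antibiotic–antimycotic agents and non-essential amino acids, then seeded in 96-well plates. On day 2 the medium was replaced with compound-containing medium (DMSO final ≤0.1%). Exposure lasted 72 h, followed by 4 h MTT and DMSO solubilization of the formazan.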

A short description of series [2]: Cytotoxicity against human MCF7 cells at 30 uM. Format: cell-based. The procedure, abridged:
as §1

Series [3] in a line: Cytotoxicity against human HeLa cells at 30 uM. It counts as cell-based. Put shortly:
as §1

As to `CSC(=S)NCc1cc2ccccc2[nH]1` [ISOBRASSININ], the cytotoxicity at 30 µM in series [1] came out at 78.6%; in series [2], 86.2%; in series [3] it was 83.6%.

Take `S=C(NCc1cc2ccccc2[nH]1)Nc1ccccc1`: the results for the cytotoxicity at 30 µM in series [1], in series [2] and in series [3] were 45.7%, 57.4% and 50%, respectively.

In the case of `S=C(NCc1cc2ccccc2[nH]1)SCc1ccccc1`, the cytotoxicity at 30 µM in series [1] was determined as 70.7%; in series [2], 89%; in series [3] it was 76.1%.

`CSC1=NCc2[nH]c3ccccc3c2S1` [ISOCYCLOBRASSININ]: the cytotoxicity at 30 µM in series [1] is below 10%; in series [2] it was below 10%; in series [3] it was 44.5%.

`CNC(=S)NCc1cc2ccccc2[nH]1`: the cytotoxicity at 30 µM in series [1], in series [2] and in series [3] was below 10% throughout.

For `c1ccc(CSC2=NCc3[nH]c4ccccc4c3S2)cc1`, the cytotoxicity at 30 µM was 37.3% in series [2] and 45.8% in series [3].

Take `CSC(=S)NCc1c[nH]c2ccccc12` [BRASSININ]: the cytotoxicity at 30 µM amounted to 21.5% in series [2] and 25.2% in series [3].
